From ChEMBL document CHEMBL1649535, “In vitro interactions between antifungals and immunosuppressive drugs against zygomycetes” (2009)

How the values were obtained:
Assay type in all cases: functional
[1] = test system: Mucor circinelloides; assay: Antimicrobial activity against Mucor circinelloides after 24 hrs by broth microdilution checkerboard procedure
How it was run: (§1)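 CLSI broth microdilution for filamentous fungi, adapted to checkerboard; 1–3 isolates per species. Final ranges: amphotericin B and azoles 0.004–2 μg/ml; cyclosporine 0.125–8 μg/ml; tacrolimus and rapamycin 0.06–4 μg/ml, with extra runs at 0.001–0.06 μg/ml. Incubated 24 h at 35°C and read spectrophotometrically. MIC is the lowest concentration giving 50% inhibition (amphotericin B alone: 90%). Most tests run in duplicate.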

[2] = Antimicrobial activity against Rhizopus microsporus after 24 hrs by broth microdilution checkerboard procedure; how it was run: as §1
[3] = test system: Lichtheimia corymbifera; assay: Antimicrobial activity against Mycocladus corymbiferus after 24 hrs by broth microdilution checkerboard procedure; how it was run: as §1
[4] = test system: Rhizomucor pusillus; assay: Antimicrobial activity against Rhizomucor pusillus after 24 hrs by broth microdilution checkerboard procedure; how it was run: as §1
[5] = test system: Rhizopus arrhizus; assay: Antimicrobial activity against Rhizopus oryzae after 24 hrs by broth microdilution checkerboard procedure; how it was run: as §1

SMILES	MIC [1]	MIC [2]	MIC [3]	MIC [4]	MIC [5]
CO[C@H]1C[C@@H]2CC[C@@H](C)[C@@](O)(O2)C(=O)C(=O)N2CCCC[C@H]2C(=O)O[C@H]([C@H](C)C[C@@H]2CC[C@@H](O)[C@H](OC)C2)CC(=O)[C@H](C)/C=C(\C)[C@@H](O)[C@@H](OC)C(=O)[C@H](C)C[C@H](C)/C=C/C=C/C=C/1C [SIROLIMUS]	≤ 0.25 µg/mL	≤ 0.25 µg/mL	> 4 µg/mL	> 4 µg/mL	
CCC(C)n1ncn(-c2ccc(N3CCN(c4ccc(OCC5COC(Cn6cncn6)(c6ccc(Cl)cc6Cl)O5)cc4)CC3)cc2)c1=O (centres undefined) [ITRACONAZOLE]	0.62 µg/mL	0.62 µg/mL	0.62 µg/mL	0.62 µg/mL	0.62 µg/mL
CC[C@@H]([C@H](C)O)n1ncn(-c2ccc(N3CCN(c4ccc(OC[C@@H]5CO[C@@](Cn6cncn6)(c6ccc(F)cc6F)C5)cc4)CC3)cc2)c1=O [POSACONAZOLE]	0.57 µg/mL	0.57 µg/mL	0.57 µg/mL	0.57 µg/mL	0.57 µg/mL
C=CC[C@@H]1/C=C(\C)C[C@H](C)C[C@H](OC)[C@H]2O[C@@](O)(C(=O)C(=O)N3CCCC[C@H]3C(=O)O[C@H](/C(C)=C/[C@@H]3CC[C@@H](O)[C@H](OC)C3)[C@H](C)[C@@H](O)CC1=O)[C@H](C)C[C@@H]2OC [TACROLIMUS ANHYDROUS]	≤ 0.5 µg/mL	> 4 µg/mL	≤ 0.5 µg/mL	> 4 µg/mL	≤ 0.5 µg/mL
C[C@@H]1[C@H](O)[C@@H](C)/C=C/C=C/C=C/C=C/C=C/C=C/C=C/[C@H](O[C@@H]2O[C@H](C)[C@@H](O)[C@H](N)[C@@H]2O)C[C@@H]2O[C@](O)(C[C@@H](O)C[C@@H](O)[C@H](O)CC[C@@H](O)C[C@@H](O)CC(=O)O[C@H]1C)C[C@H](O)[C@H]2C(=O)O [AMPHOTERICIN B]	0.125 µg/mL	0.125 µg/mL	0.125 µg/mL	0.125 µg/mL	0.125 µg/mL
C[C@@H](c1nc(-c2ccc(C#N)cc2)cs1)[C@](O)(Cn1cncn1)c1ccc(F)cc1F [RAVUCONAZOLE]	0.44 µg/mL	0.44 µg/mL	0.44 µg/mL	0.44 µg/mL	0.44 µg/mL
